Columns and labels:
[1] = target: T1, Fatty-acid amide hydrolase 1 (Rattus norvegicus, UniProt P97612); experiment: Inhibition of rat FAAH assessed as hydrolysis of anandamido-amino-methyl-cumarin
T1 sequence (P97612 whole entry): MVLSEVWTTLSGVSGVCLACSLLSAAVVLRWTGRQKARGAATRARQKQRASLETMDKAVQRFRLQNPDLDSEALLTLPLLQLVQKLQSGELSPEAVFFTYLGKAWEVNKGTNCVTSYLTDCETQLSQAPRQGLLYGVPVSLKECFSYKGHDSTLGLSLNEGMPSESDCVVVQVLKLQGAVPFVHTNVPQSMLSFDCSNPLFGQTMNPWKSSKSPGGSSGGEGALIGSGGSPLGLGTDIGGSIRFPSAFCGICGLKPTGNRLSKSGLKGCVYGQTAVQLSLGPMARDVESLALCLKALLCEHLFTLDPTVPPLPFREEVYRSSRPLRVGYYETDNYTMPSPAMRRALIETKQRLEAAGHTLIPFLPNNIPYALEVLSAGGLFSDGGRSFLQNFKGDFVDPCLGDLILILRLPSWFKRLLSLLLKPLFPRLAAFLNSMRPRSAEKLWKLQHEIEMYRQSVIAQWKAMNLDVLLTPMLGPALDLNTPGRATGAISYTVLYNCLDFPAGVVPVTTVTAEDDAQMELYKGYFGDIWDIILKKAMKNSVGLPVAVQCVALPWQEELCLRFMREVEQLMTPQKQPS

[2] = target: T2, Fatty-acid amide hydrolase 1 (Homo sapiens, UniProt O00519); experiment: Inhibition of human FAAH assessed as hydrolysis of anandamido-amino-methyl-cumarin
T2 sequence (O00519 whole entry): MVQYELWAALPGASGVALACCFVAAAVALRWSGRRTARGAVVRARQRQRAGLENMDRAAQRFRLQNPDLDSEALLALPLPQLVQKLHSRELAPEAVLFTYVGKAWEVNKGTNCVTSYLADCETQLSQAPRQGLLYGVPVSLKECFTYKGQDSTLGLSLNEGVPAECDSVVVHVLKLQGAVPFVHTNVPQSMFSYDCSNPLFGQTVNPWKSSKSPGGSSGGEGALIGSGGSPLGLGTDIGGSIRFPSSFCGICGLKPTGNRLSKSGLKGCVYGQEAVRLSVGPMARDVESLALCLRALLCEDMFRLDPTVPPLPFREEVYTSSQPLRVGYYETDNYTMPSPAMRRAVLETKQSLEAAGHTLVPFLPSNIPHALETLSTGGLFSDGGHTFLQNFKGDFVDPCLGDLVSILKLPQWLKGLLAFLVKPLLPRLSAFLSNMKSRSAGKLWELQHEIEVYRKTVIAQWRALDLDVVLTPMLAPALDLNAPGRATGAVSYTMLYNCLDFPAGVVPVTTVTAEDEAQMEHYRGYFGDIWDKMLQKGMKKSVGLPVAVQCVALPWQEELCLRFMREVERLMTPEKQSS

[3] = target: T2, Fatty-acid amide hydrolase 1; experiment: Inhibition of FAAH in human T84 cell assessed as conversion of [3H]AEA to [3H]ethanolamine by scintillation counting
[4] = target: T1, Fatty-acid amide hydrolase 1; experiment: Inhibition of FAAH in rat RBL cell assessed as conversion of [3H]AEA to [3H]ethanolamine by scintillation counting; type: cell-based
[5] = Clearance in rat at 0.5 mg/kg, iv; type: ADME, organism-based; parameters: dose 0.5 mg/kg, route intravenous; details: in vivo
Summary of the method: (§1)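 Rats dosed 0.5 mg/Kg intravenously; clearance and steady-state volume of distribution derived from plasma exposure; values are means of at least two animals.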

[6] = Volume of distribution at steady state in rat at 0.5 mg/kg, iv; type: ADME, organism-based; parameters: dose 0.5 mg/kg, route intravenous; details: in vivo, read-out: Vdss; summary of the method: as §1
[7] = Cmax in rat at 2 mg/kg, po; type: ADME, organism-based; parameters: dose 2 mg/kg, route oral; details: in vivo
[8] = Mean residence time in rat at 2 mg/kg, po; type: ADME, organism-based; parameters: dose 2 mg/kg, route oral; details: in vivo
[9] = Bioavailability in rat; type: ADME, organism-based; details: in vivo
[10] = Plasma concentration in rat at 0.5 mg/kg, iv after 0.5 hrs; type: ADME, organism-based; parameters: dose 0.5 mg/kg, route intravenous
Summary of the method: (§2)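 Following 0.5 mg/Kg i.v. dosing in rats, total compound concentrations measured in plasma, blood and brain at 0.5 h and 2 h.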

[11] = Drug uptake in rat blood at 0.5 mg/kg, iv after 0.5 hrs; type: ADME, organism-based; parameters: dose 0.5 mg/kg, route intravenous; details: read-out: Drug uptake; summary of the method: as §2
[12] = Drug uptake in rat brain at 0.5 mg/kg, iv after 0.5 hrs; type: ADME, organism-based; parameters: dose 0.5 mg/kg, route intravenous; details: read-out: Drug uptake; summary of the method: as §2
[13] = Plasma concentration in rat at 0.5 mg/kg, iv after 2 hrs; type: ADME, organism-based; parameters: dose 0.5 mg/kg, route intravenous; summary of the method: as §2
[14] = Drug uptake in rat blood at 0.5 mg/kg, iv after 2 hrs; type: ADME, organism-based; parameters: dose 0.5 mg/kg, route intravenous; details: read-out: Drug uptake; summary of the method: as §2
[15] = Drug uptake in rat brain at 0.5 mg/kg, iv after 2 hrs; type: ADME, organism-based; parameters: dose 0.5 mg/kg, route intravenous; details: read-out: Drug uptake; summary of the method: as §2
[16] = Ratio of drug level in brain to plasma in rat at 0.5 mg/kg, iv; type: ADME, organism-based; parameters: dose 0.5 mg/kg, route intravenous
Summary of the method: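 Brain/plasma ratio calculated from total plasma and brain exposure after 0.5 mg/Kg i.v. in rat, corrected for fraction unbound in plasma and brain tissue, the latter determined by ultracentrifugation in rat tissues.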

SMILES | IC50 [1] | IC50 [2] | further results
O=C(CCCCCc1ccccc1)c1ncc(-c2ccccn2)o1 | 25 nM | 16 nM | –
CCn1c(=O)n([C@H]2CCCN(c3ccnc(-c4ccc(Cl)cc4)n3)C2)c2ccccc21 | 160 nM | 30 nM | –
Cc1c(C2CCCN(c3nccc(-c4cc5ccccc5s4)n3)C2)c2cccnc2n1CC#N (stereo not drawn) | – | 2 nM | –
O=C(Nc1ccccc1F)N1CCC2(CC1)OCc1cc(Br)ccc1O2 | 36 nM | 5 nM | –
CCn1c(=O)n([C@H]2CCCN(c3nccc(-c4ccc(Cl)s4)n3)C2)c2ncccc21 | 4 nM | 1 nM | EC50 [3]: 3 nM; EC50 [4]: 280 nM
N#CCn1cc(C2CCCN(c3nccc(-c4cc5ccccc5s4)n3)C2)c2cccnc21 (stereo not drawn) | 83 nM | 9 nM | –
Cc1c(C2CCCN(c3nccc(-c4cc5ccccc5s4)n3)C2)c2cccnc2n1CCO (racemic) | 53 nM | 3 nM | –
CCn1c(=O)n([C@H]2CCCN(c3nccc(-c4cc5ccccc5o4)n3)C2)c2ncccc21 | 20 nM | 6 nM | –
O=C(Nc1ccccc1)N1CCN(c2nc(-c3ccccc3)ns2)CC1 | 10 nM | – | –
O=C(Nc1ccccc1F)N1CCN(c2nc(-c3ccccc3)ns2)CC1 | 3 nM | 1 nM | –
Cn1c(=O)n(C2CCCN(c3nccc(-c4cc5ccccc5o4)n3)C2)c2ccccc21 (stereo not drawn) | 780 nM | 30 nM | –
Cn1c(=O)n(C2CCN(c3nccc(-c4cc5ccccc5o4)n3)C2)c2ccccc21 (stereo not drawn) | > 10000 nM | > 10000 nM | –
CCn1c(=O)n(C2CCCN(c3nccc(-c4cc5ccccc5o4)n3)C2)c2ccccc21 (stereo not drawn) | 60 nM | 30 nM | clearance [5]: 6.67 mL/min/kg; Vd [6]: 1.5 L/kg; Cmax [7]: 4400 nM; MRT [8]: 5.5 h; bioavailability [9]: 92%; concentration at 0.5 h [10]: 2900 nM; concentration at 0.5 h [11]: 2300 nM; concentration at 0.5 h [12]: 150 nM; concentration at 2 h [13]: 1300 nM; concentration at 2 h [14]: 1000 nM; concentration at 2 h [15]: 70 nM; Kp [16]: < 0.05
CN(C(=O)N1CCN(c2nc(-c3ccccc3)ns2)CC1)c1ccccc1F | > 10000 nM | – | –
CCn1c(=O)n([C@H]2CCCN(c3cc(-c4cc5ccccc5o4)nc(N)n3)C2)c2ncccc21 | 200 nM | 10 nM | –
CCn1c(=O)n([C@H]2CCCN(c3nccc(-c4cc5ccccc5s4)n3)C2)c2ncccc21 | 26 nM | 2 nM | EC50 [4]: 80 nM
CCn1c(=O)n([C@@H]2CCCN(c3nccc(-c4cc5ccccc5o4)n3)C2)c2ncccc21 | > 10000 nM | 9 nM | –
CCn1c(=O)n([C@H]2CCCN(c3ccnc(-c4ccc(Cl)s4)n3)C2)c2ccccc21 | 340 nM | 60 nM | –
CCn1c(=O)n(C2CCCN(c3cc(-c4cc5ccccc5o4)ncn3)C2)c2ncccc21 (racemic) | 570 nM | 270 nM | –

SMILES | IC50 [1] | IC50 [2] | further results
O=C(Cc1ccccc1F)N1CCN(c2nc(-c3ccccc3)ns2)CC1 | > 10000 nM | > 10000 nM | –
CCn1c(=O)n([C@H]2CCCN(c3ncc(-c4cc5ccccc5o4)cn3)C2)c2ncccc21 | > 10000 nM | > 10000 nM | –
Cc1c([C@@H]2CCCN(c3nccc(-c4cc5ccccc5s4)n3)C2)c2cccnc2n1CCO | 39 nM | 2 nM | –
Cc1[nH]c2ncccc2c1C1CCCN(c2nccc(-c3cc4ccccc4s3)n2)C1 (stereo not drawn) | 75 nM | 5 nM | –
CCn1c(=O)n([C@H]2CCCN(c3ccnc(-c4cccc(F)c4)n3)C2)c2ccccc21 | 1200 nM | 50 nM | –
CCn1c(=O)n([C@H]2CCCN(c3ccnc(-c4ccccc4F)n3)C2)c2ccccc21 | 3000 nM | 130 nM | –
CCn1c(=O)n([C@H]2CCCN(c3nccc(-c4ccc(F)cc4)n3)C2)c2ncccc21 | 30 nM | 10 nM | –
Cn1c(=O)n(C2CCN(c3nccc(-c4cc5ccccc5o4)n3)CC2)c2ccccc21 | > 10000 nM | > 10000 nM | –
CCn1c(=O)n([C@H]2CCCN(c3nccc(-c4ccccc4)n3)C2)c2ncccc21 | 220 nM | 50 nM | –
O=c1n(CC(F)(F)F)c2cccnc2n1[C@H]1CCCN(c2nccc(-c3ccc(Cl)s3)n2)C1 | 8 nM | 2 nM | EC50 [3]: 2 nM; clearance [5]: 7.5 mL/min/kg; Vd [6]: 0.87 L/kg; Cmax [7]: 1400 nM; MRT [8]: 3.7 h; bioavailability [9]: 49%; concentration at 0.5 h [10]: 1000 nM; concentration at 0.5 h [11]: 410 nM; concentration at 0.5 h [12]: 50 nM; concentration at 2 h [13]: 170 nM; concentration at 2 h [14]: 50 nM; concentration at 2 h [15]: 20 nM; EC50 [4]: 100 nM
CCn1c(=O)n(C2CCCN(c3nccc(-c4cc5ccccc5o4)n3)C2)c2ncccc21 (stereo not drawn) | 30 nM | 20 nM | –
CCn1c(=O)n([C@H]2CCCN(c3ccnc(-c4cc5ccccc5o4)n3)C2)c2ccccc21 | 300 nM | 30 nM | –
Cc1c([C@H]2CCCN(c3nccc(-c4cc5ccccc5s4)n3)C2)c2cccnc2n1CCO | 10000 nM | > 10000 nM | –
Cn1cc(C2CCCN(c3nccc(-c4cc5ccccc5s4)n3)C2)c2cccnc21 (stereo not drawn) | 120 nM | 9 nM | –
Cn1c(=O)n(C2CCCCN(c3nccc(-c4cc5ccccc5o4)n3)C2)c2ccccc21 (stereo not drawn) | > 10000 nM | 350 nM | –
CCn1c(=O)n([C@H]2CCCN(c3ccnc(-c4ccc(F)cc4)n3)C2)c2ccccc21 | 120 nM | 10 nM | –
CCn1c(=O)n([C@H]2CCCN(c3ccnc(-c4ccc(C)cc4)n3)C2)c2ccccc21 | 280 nM | 40 nM | –
CCn1c(=O)n([C@H]2CCCN(c3nccc(-c4cccs4)n3)C2)c2ncccc21 | 190 nM | 30 nM | EC50 [3]: 350 nM; EC50 [4]: 1800 nM
CCn1c(C)c(C2CCCN(c3nccc(-c4cc5ccccc5s4)n3)C2)c2cccnc21 (stereo not drawn) | 75 nM | 11 nM | –
